LMPTP inh – LMPTP phosphatase inhibitors, primary screen, biochemical, fluorescence intensity, uHTS; recombinant LMPTP-A, OMFP fluorogenic substrate; 360,000 compounds, 0.22% hits; Low molecular weight phosphotyrosine protein phosphatase (Homo sapiens), P24666; AID 651560, 2012; inhibition, % at 20 µM;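 active = compounds that cut the enzyme signal by at least half of the control window in the single-dose screen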;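 also: plate controls were DMSO wells with enzyme plus substrate for no effect and substrate without enzyme for full effect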
Target sequence (P24666 whole entry, looked up): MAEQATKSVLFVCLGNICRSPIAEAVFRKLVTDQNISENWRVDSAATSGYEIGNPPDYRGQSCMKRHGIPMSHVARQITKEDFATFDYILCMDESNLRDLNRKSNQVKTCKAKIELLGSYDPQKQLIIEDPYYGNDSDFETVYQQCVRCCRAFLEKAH
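Material: LMPTP-A; amount: 0.625 nM enzyme; doses: single 20 µM dose; times: reaction 50 min, room temperature, dark; technique: fluorescence intensity of OMFP turnover product; benchmarks: no-enzyme and uninhibited controls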
NadD block – inhibitors of S. aureus NadD, primary screen, biochemical, colorimetric, uHTS; Nicotinate-nucleotide adenylyltransferase NadD (Staphylococcus aureus N315); purified NadD enzyme, colorimetric absorbance read-out; inhibition, % at 20 µM; 360,000 compounds, 0.78% hits; AID 602399, 2012; in the data active = inhibition above about 26%
STEP block – STEP phosphatase inhibitors, primary screen, biochemical, fluorescence intensity, uHTS; Tyrosine-protein phosphatase non-receptor type 5 (Homo sapiens), P54829; inhibition, % at 20 µM; 360,000 compounds, 0.25% hits; recombinant STEP, OMFP fluorogenic substrate;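 active = inhibition at 20 µM, scaled per plate between control wells, above about 37%, limit read from the data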;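 also: 0% = DMSO with enzyme and substrate and 100% = substrate only without enzyme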
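Material: STEP (striatal-enriched tyrosine phosphatase) enzyme, cell-free; Compound dosing: 20 µM single dose in 1% DMSO; Technique: fluorescence read at 480 nm ex / 540 nm em; Times: reaction 20 min, ambient temperature; Medium: 50 mM Bis-Tris pH 6.0 with 2.5 mM DTT and 0.005% Tween 20; Also added: OMFP at 25 µM.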
SUMO1 PPI mod – modulators of SUMO1 protein-protein interactions, primary screen, biochemical, uHTS; Small ubiquitin-related modifier 1 (Homo sapiens), P63165; 360,000 compounds, 0.33% hits; inhibition, % at 20 µM; AID 602429, 2012; SUMO1 binding to a labelled peptide, TR-FRET, 1 h; in the data active = inhibition above about 37%
Target sequence (P63165 whole entry, looked up): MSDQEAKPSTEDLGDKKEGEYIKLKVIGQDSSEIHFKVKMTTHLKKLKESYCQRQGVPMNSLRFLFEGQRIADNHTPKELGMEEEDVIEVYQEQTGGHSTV
Scp1 inh – Scp-1 phosphatase inhibitors, primary screen, biochemical, colorimetric, uHTS | Carboxy-terminal domain RNA polymerase II polypeptide A small phosphatase 1 (Homo … | Recombinant Scp1, phosphopeptide, malachite green phosphate absorbance | inhibition, % at 20 µM | 340,000 compounds, 0.88% hits | AID 493091, 2011;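 active = inhibition above about 50% at 20 µM, limit read from the data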;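 also: plate controls were DMSO wells with enzyme for no effect and wells lacking enzyme for full effect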
Target sequence (Q9GZU7 76-261 limits assumed): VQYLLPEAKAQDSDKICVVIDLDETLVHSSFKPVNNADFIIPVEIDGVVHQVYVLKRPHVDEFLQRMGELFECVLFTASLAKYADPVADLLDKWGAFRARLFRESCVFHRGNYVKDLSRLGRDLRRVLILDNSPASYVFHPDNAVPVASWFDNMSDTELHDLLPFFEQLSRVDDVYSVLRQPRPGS
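Test system – truncated SCP-1 phosphatase (76-261aa) · Reagent – Phosphorylated 17-residue peptide substrate · Incubation – 45 min room-temperature reaction, 5 min colour, 30 min stabiliser · Detection – colorimetric phosphate reagent with accelerator and stabiliser, absorbance at 630 nm · Measure – % inhibition at 20 µM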
DNMT1 inh – human DNMT1 methyltransferase inhibitors, primary screen, biochemical, molecular beacon, fluorescence, HinP1I cleavage, uHTS. inhibition (reported as % activation of signal), % at 10 µM. 360,000 compounds, 0.83% hits. AID 588458, 2011. DNA (cytosine-5)-methyltransferase 1 (Homo sapiens), P26358; in the data active = inhibition above about 50%
The depositor's hits bear a star. Most compounds without a hit are left out; they make up all but 2.4% or so of the library.

Screening Cc1sc(-n2c(C)cc(/C=C3\SC(=S)NC3=O)c2C)c(C#N)c1C returned LMPTP inh 1.3, NadD block 24.6*, STEP block 0.7, SUMO1 PPI mod 15.2, Scp1 inh 17.6 and DNMT1 inh 16.4.
Screening O=C1C=C(Nc2ccc(F)cc2)c2ccccc2C1=O returned LMPTP inh 5.0, NadD block 17.4, STEP block 7.4, SUMO1 PPI mod -39.3, Scp1 inh -0.1 and DNMT1 inh 54.5*.
O=C1OC(Nc2ncccn2)c2ccccc21 (centres undefined) was read as LMPTP inh -2.2, NadD block -8.7, STEP block -1.6, SUMO1 PPI mod 0.4, Scp1 inh -0.3 and DNMT1 inh 2.8.
For CCOC(=O)[C@]12CCCC=C1N(Cc1ccco1)C(=O)[C@H](CC(=O)NCc1cccc3ccccc13)C2 the results were LMPTP inh 0.4, NadD block 1.4 and SUMO1 PPI mod -4.3.
For O=C(CCN1C(=O)c2ccccc2C1=O)NC(=S)Nc1ccccc1Cl the results were LMPTP inh 1.6, NadD block 3.1, STEP block -1.3, SUMO1 PPI mod -6.1, Scp1 inh -2.7 and DNMT1 inh -9.3.
For COc1ccccc1CN(C)C(=O)CN1CCN(S(=O)(=O)c2ccc3c(c2)OCCCO3)CC1 the results were LMPTP inh -0.4, NadD block 3.7, STEP block -2.0, SUMO1 PPI mod 0.6, Scp1 inh -2.2 and DNMT1 inh 1.6.
For COc1ccc(NC(=O)Cn2ncc(Cl)c(Cl)c2=O)cc1S(=O)(=O)N1CCOCC1 the results were LMPTP inh 5.0, NadD block 10.6, STEP block 3.6, SUMO1 PPI mod 0.3, Scp1 inh 98.6* and DNMT1 inh 15.1.
Cc1ccccc1Nc1nc(Nc2ccccc2C)nc(SC2=NCCS2)n1 was read as LMPTP inh 2.2, NadD block 9.1, STEP block 1.2, SUMO1 PPI mod -5.4, Scp1 inh 7.5 and DNMT1 inh -9.0.
`NS(=O)(=O)c1ccc(N/N=C/c2ccccc2Br)cc1` gave LMPTP inh 3.6, NadD block -7.0, STEP block -2.7, SUMO1 PPI mod 59.6*, Scp1 inh -2.0 and DNMT1 inh -2.6.
`Cc1c(C)c2ccc(OCC(=O)Nc3ccccn3)cc2oc1=O` gave LMPTP inh 0.1, NadD block -6.6, STEP block 0.3, SUMO1 PPI mod 55.5*, Scp1 inh 5.8 and DNMT1 inh -0.8.
Screening COc1ccccc1C(=O)Nc1ccccc1C(=O)N1C(C)CCCC1C (centres undefined) returned LMPTP inh -0.3, NadD block -2.2, STEP block -1.0, SUMO1 PPI mod 11.0, Scp1 inh -0.8 and DNMT1 inh -0.1.
For CN(CCNC(=O)c1cc2c(=O)n(C)c3ccccc3c2n1C)Cc1ccccc1 the results were LMPTP inh 0.4, NadD block 3.7, STEP block 0.5, SUMO1 PPI mod 5.4, Scp1 inh -15.5 and DNMT1 inh 0.8.
For Cc1cccc(NC(=O)CN2C(=O)N/C(=C/c3cc(C)n(C)c3C)C2=O)c1 the results were LMPTP inh 2.6, NadD block 30.3*, STEP block -2.9, SUMO1 PPI mod -5.9, Scp1 inh -2.3 and DNMT1 inh -13.8.
Cc1ccc(C(=O)c2coc3c2C(=O)C(=O)c2ccccc2-3)cc1 was read as LMPTP inh 1.4, NadD block -1.9, STEP block 17.8, SUMO1 PPI mod -22.0, Scp1 inh -10.2 and DNMT1 inh -6.4.
Screening O=C(O)CSCc1nc2scc(-c3ccccc3)c2c(=O)[nH]1 returned LMPTP inh 0.5, NadD block -3.0, STEP block 3.6, SUMO1 PPI mod 2.0, Scp1 inh -8.3 and DNMT1 inh -0.7.
For Cn1c(SCC(=O)Nc2ccc3nc(SCC(=O)N4CCCC4)sc3c2)nnc1-c1ccccc1 the results were Scp1 inh 102.4*.

Bioassay records deposited in PubChem BioAssay by Sanford-Burnham Center for Chemical Genomics.
